Measured values published in ChEMBL document CHEMBL3593170 (J Nat Prod, 2015).
The source made the active and inactive calls. The calls are words filed in the database; no cut-off is given here.

Tests used:
[1] = target: T1, Transient receptor potential cation channel subfamily A member 1 (Homo sapiens, UniProt O75762); test: Activation of human TRPA1 expressed in TREx-HEK cells at 1 uM in presence of TRPA1 antagonist HC030031 by Fluo-4 AM dye-based Ca2+ imaging assay; assay type: cell-based
Method in brief: (§1)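 Tetracycline-induced (1 μg/mL, 24 h after seeding) TREx HEK cells stably expressing hTRPA1, or TREx HEK cells not expressing TRPA1; Fluo-4 AM 3 μM loading 1 h 37 °C; Ca2+ change read at 37 °C. Response as % of 5 μM ionomycin; mean ± SEM, n = 3−8.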

[2] = target: T2, Transient receptor potential cation channel subfamily V member 1 (Homo sapiens, UniProt Q8NER1); test: Activation of human TRPV1 expressed in TREx-HEK cells by Fluo-4 AM dye-based Ca2+ imaging assay relative to 10 uM capsaicin; assay type: cell-based
[3] = target: T2, Transient receptor potential cation channel subfamily V member 1; test: Activation of human TRPV1 expressed in TREx-HEK cells by Fluo-4 AM dye-based Ca2+ imaging assay; assay type: cell-based
[4] = target: T1, Transient receptor potential cation channel subfamily A member 1; test: Activation of human TRPA1 expressed in TREx-HEK cells by Fluo-4 AM dye-based Ca2+ imaging assay relative to 100 uM ITC; assay type: cell-based
[5] = target: T2, Transient receptor potential cation channel subfamily V member 1; test: Activation of human TRPV1 expressed in TREx-HEK cells at 300 uM in presence of TRPV1 antagonist CPZ by Fluo-4 AM dye-based Ca2+ imaging assay; assay type: cell-based
Method in brief: (§2)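 TREx HEK cells stably expressing hTRPV1 (tetracycline 1 μg/mL induction) or parental TREx HEK cells lacking TRPV1, Fluo-4 AM (3 μM, 1 h, 37 °C) loaded; compounds at 300 μM, capsazepine 30 μM co-added where stated; Ca2+ at 37 °C as % of 5 μM ionomycin; mean ± SEM, n = 3−7.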

[6] = target: T1, Transient receptor potential cation channel subfamily A member 1; test: Activation of human TRPA1 expressed in TREx-HEK cells at 1 uM by Fluo-4 AM dye-based Ca2+ imaging assay; assay type: cell-based; method in brief: as §1
[7] = Effect on Ca2+ response in TREx-HEK cells at 300 uM by Fluo-4 AM dye-based Ca2+ imaging assay; assay type: ADME, cell-based; conditions: human; method in brief: as §2
[8] = target: Transient receptor potential cation channel subfamily M member 8 (Mus musculus) (UniProt Q8R4D5); test: Agonist activity at mouse TRPM8 expressed in TREx-HEK cells at 300 uM by Fluo-4 AM dye-based Ca2+ imaging assay; assay type: cell-based
Method in brief: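 Mouse TRPM8 stably expressed in TREx HEK cells, induced with 1 μg/mL tetracycline; Fluo-4 AM 3 μM loading, 1 h, 37 °C; compounds 300 μM freshly diluted from DMSO; Ca2+ change read at 37 °C; ionomycin 5 μM for maximum fluorescence; menthol 100 μM agonist control, BCTC 10 μM antagonist.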

[9] = target: T2, Transient receptor potential cation channel subfamily V member 1; test: Activation of human TRPV1 expressed in TREx-HEK cells at 300 uM by Fluo-4 AM dye-based Ca2+ imaging assay; assay type: cell-based; method in brief: as §2
[10] = target: T1, Transient receptor potential cation channel subfamily A member 1; test: Activation of human TRPA1 expressed in TREx-HEK cells by Fluo-4 AM dye-based Ca2+ imaging assay; assay type: cell-based
[11] = Effect on Ca2+ response in TREx-HEK cells at 1 uM by Fluo-4 AM dye-based Ca2+ imaging assay; assay type: ADME, cell-based; conditions: human; method in brief: as §1
[12] = Effect on Ca2+ response in TREx-HEK cells at 30 uM by Fluo-4 AM dye-based Ca2+ imaging assay; assay type: ADME, cell-based; conditions: human
Method in brief: as §1, with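 “°C. Compounds in DMSO, diluted in measuring buffer just before addition; 1 μM (30 μM for one compound); HC030031 30 μM co-added where stated.” for “°C.”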

[13] = target: T1, Transient receptor potential cation channel subfamily A member 1; test: Activation of human TRPA1 expressed in TREx-HEK cells at 30 uM by Fluo-4 AM dye-based Ca2+ imaging assay; assay type: cell-based
Method in brief: as §1, with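 “°C. Compounds in DMSO, diluted in measuring buffer just before addition; 1 μM (30 μM for one compound); HC030031 30 μM co-added where stated.” for “°C.”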

[14] = target: T1, Transient receptor potential cation channel subfamily A member 1; test: Activation of human TRPA1 expressed in TREx-HEK cells at 30 uM in presence of TRPA1 antagonist HC030031 by Fluo-4 AM dye-based Ca2+ imaging assay; assay type: cell-based

T1 sequence (O75762 whole entry): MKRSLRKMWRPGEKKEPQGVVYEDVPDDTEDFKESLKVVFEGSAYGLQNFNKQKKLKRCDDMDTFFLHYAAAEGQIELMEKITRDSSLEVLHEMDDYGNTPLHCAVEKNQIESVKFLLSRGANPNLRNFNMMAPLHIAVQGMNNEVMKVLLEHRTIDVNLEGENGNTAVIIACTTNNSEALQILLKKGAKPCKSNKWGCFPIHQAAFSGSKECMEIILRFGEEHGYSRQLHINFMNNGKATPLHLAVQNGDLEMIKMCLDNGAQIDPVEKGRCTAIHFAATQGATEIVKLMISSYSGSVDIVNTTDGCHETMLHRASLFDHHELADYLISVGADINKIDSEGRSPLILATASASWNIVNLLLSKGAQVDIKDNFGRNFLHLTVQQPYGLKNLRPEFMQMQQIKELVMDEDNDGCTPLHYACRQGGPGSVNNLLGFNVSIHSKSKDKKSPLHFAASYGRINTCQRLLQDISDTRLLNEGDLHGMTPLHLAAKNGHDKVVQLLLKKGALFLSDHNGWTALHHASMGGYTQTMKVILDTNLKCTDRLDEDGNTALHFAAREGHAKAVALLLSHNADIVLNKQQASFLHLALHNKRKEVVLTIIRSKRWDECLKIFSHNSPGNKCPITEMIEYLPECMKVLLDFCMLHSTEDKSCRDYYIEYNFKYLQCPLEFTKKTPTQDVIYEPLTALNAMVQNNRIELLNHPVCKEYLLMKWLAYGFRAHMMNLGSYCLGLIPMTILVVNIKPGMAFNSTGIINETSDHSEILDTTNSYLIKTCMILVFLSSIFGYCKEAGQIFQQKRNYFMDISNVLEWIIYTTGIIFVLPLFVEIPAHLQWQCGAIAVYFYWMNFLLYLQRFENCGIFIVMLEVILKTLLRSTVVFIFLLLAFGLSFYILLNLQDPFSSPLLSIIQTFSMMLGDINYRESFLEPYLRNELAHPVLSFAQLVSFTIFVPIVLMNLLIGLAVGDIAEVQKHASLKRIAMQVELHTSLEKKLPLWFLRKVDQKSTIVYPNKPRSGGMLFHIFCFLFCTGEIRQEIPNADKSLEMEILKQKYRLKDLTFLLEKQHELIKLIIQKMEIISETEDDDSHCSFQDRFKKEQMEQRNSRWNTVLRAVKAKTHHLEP
T2 sequence (Q8NER1 whole entry): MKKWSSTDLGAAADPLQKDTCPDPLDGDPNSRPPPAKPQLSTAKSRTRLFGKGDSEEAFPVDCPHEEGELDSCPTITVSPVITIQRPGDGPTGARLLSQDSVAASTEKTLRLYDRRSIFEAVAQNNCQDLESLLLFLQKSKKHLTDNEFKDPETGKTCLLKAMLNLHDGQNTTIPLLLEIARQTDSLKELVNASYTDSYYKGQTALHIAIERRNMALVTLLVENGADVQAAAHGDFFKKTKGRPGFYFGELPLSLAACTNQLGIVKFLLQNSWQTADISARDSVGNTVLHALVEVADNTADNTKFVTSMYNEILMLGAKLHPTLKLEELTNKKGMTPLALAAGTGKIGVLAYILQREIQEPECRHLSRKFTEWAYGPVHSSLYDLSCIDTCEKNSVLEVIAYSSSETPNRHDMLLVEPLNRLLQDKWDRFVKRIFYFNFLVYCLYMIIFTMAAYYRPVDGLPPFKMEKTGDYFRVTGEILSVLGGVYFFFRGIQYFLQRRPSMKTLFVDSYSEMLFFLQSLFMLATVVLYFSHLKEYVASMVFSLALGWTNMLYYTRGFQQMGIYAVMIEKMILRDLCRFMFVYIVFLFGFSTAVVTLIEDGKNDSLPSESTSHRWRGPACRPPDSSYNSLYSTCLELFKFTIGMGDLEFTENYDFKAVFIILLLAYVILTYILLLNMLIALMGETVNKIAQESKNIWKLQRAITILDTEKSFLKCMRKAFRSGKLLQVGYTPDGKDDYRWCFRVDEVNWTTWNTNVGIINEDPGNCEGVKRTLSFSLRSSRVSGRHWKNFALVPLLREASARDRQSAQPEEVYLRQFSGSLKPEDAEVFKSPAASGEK
Transient receptor potential cation channel subfamily M member 8 (Mus musculus), sequence (Q8R4D5 whole entry): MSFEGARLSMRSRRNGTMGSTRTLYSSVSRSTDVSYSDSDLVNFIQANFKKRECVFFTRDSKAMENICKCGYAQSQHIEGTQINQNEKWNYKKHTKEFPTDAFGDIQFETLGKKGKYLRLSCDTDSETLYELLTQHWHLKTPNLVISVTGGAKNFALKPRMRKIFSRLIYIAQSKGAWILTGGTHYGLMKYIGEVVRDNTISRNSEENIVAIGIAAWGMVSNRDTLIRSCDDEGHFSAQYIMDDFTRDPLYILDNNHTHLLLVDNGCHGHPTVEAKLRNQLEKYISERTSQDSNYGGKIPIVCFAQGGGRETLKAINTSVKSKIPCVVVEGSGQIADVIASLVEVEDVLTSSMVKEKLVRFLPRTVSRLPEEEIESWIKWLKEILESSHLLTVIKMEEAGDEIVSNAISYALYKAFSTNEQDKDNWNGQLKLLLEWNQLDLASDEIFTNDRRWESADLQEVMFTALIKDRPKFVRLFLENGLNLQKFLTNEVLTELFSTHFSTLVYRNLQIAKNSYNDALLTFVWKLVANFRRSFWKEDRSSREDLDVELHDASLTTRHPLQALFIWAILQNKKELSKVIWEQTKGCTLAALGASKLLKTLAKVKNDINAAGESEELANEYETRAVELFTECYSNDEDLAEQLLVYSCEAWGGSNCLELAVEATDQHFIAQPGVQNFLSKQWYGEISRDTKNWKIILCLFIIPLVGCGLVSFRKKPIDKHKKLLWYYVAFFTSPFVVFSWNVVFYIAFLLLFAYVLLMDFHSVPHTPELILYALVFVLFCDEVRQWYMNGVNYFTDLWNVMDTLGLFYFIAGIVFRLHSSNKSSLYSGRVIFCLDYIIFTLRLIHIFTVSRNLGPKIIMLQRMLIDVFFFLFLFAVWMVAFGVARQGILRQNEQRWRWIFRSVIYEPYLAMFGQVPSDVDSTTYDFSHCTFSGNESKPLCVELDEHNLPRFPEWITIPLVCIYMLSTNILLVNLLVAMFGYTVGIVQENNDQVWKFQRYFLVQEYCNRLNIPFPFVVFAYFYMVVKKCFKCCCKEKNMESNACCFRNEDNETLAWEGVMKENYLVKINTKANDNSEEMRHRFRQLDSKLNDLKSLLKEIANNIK

Row | SMILES | Activity [1] | max activation [2] | EC50 ([3]; read-out: EC50) [nM] | max activation [4] [%] | Activity [5] | Activity [6] | Activity [7] | Activity [8] | Activity [9] | EC50 [10] [nM] | Activity [11] | EC50 ([3]; trex-hek) | Activity [12] | Activity [13] | Activity [14]
1 | CC(C)N=C=S [ISOPROPYL ISOTHIOCYANATE] | inactive | 50% | 100000 | 82 | inactive | Active | Non-toxic | inactive | Active | 530 | Non-toxic | – | – | – | –
2 | C=CCCN=C=S | inactive | inactive | – | 95 | – | Active | – | inactive | inactive | 360 | Non-toxic | Not Active | – | – | –
3 | CSCCCCCN=C=S | inactive | inactive | – | 92 | – | Active | – | inactive | inactive | 500 | Non-toxic | Not Active | – | – | –
4 | C=CCCCCN=C=S | inactive | inactive | – | 93 | – | Active | – | inactive | inactive | 1040 | Non-toxic | Not Active | – | – | –
5 | S=C=NCc1ccccc1 [BENZYL ISOTHIOCYANATE] | inactive | 49% | 223000 | 95 | inactive | Active | Non-toxic | inactive | Active | 250 | Non-toxic | – | – | – | –
6 | CSCCCCCCN=C=S | inactive | inactive | – | 92 | – | Active | – | inactive | inactive | 580 | – | Not Active | – | – | –
7 | CCC(C)N=C=S (centres undefined) | inactive | 62% | 100000 | 88 | inactive | Active | Non-toxic | inactive | Active | 680 | Non-toxic | – | – | – | –
8 | C=CCN=C=S [ALLYL ISOTHIOCYANATE] | inactive | 25% | 160000 | 97 | inactive | Active | Non-toxic | inactive | Active | – | Non-toxic | – | – | – | –
9 | CC(C)CN=C=S | inactive | inactive | – | 89 | – | Active | – | inactive | – | 690 | Non-toxic | Not Active | – | – | –
10 | CSCCCN=C=S | inactive | inactive | – | 94 | – | Active | – | inactive | inactive | 450 | Non-toxic | Not Active | – | – | –
11 | Oc1ccc(CN=C=S)cc1 | – | 63% | 170000 | 96 | inactive | – | Non-toxic | inactive | Active | 20000 | – | – | Non-toxic | Active | inactive
12 | CSCCCCCCCN=C=S | inactive | inactive | – | 90 | – | Active | – | inactive | inactive | 610 | Non-toxic | Not Active | – | – | –
13 | S=C=NCCc1ccccc1 [PHENETHYLISOTHIOCYANATE] | inactive | 43% | 180000 | 94 | inactive | Active | Non-toxic | inactive | Active | 370 | Non-toxic | – | – | – | –
14 | C=CCCCN=C=S | inactive | inactive | – | 90 | – | Active | – | inactive | inactive | 540 | Non-toxic | Not Active | – | – | –
15 | C=CCCCCCN=C=S | inactive | inactive | – | 90 | – | Active | – | inactive | inactive | 1050 | Non-toxic | Not Active | – | – | –
